Published values collected from several papers.
Lines come from different studies, so protocols differ.
BDKRB1: B1 bradykinin receptor (BDKRB1, Homo sapiens, UniProt P46663)
PTGS1: Prostaglandin G/H synthase 1 (PTGS1, Homo sapiens, UniProt P23219)
FAAH: Fatty-acid amide hydrolase 1 (FAAH, Homo sapiens, UniProt O00519)
HTR2C: 5-hydroxytryptamine receptor 2C (HTR2C, Homo sapiens, UniProt P28335)
CCKBR: Gastrin/cholecystokinin type B receptor (CCKBR, Homo sapiens, UniProt P32239)
USP10: Ubiquitin carboxyl-terminal hydrolase 10 (USP10, Homo sapiens, UniProt Q14694)
MMP3: Stromelysin-1 (MMP3, Homo sapiens, UniProt P08254)

| Compound | target | test | conditions | inhibition [%] |
| --- | --- | --- | --- | --- |
| CN(CCN1CCC(OC(=O)Nc2ccccc2-c2ccccc2)CC1)C(=O)c1ccc(CN2CCC(C(N)=O)CC2)cc1 | BDKRB1 | ligand displacement, radioligand | 1 µM | 0 |
| Cn1cc(-c2cccc(N3CCc4c(sc5c4CC(C)(C)C5)C3=O)c2CO)cc(Nc2ccncn2)c1=O | Mitogen-activated protein kinase kinase kinase 8 (MAP3K8, Homo sapiens, UniProt P41279) | enzyme activity, inhibitor | 1 µM | 16 |
| O=C(Nc1cccnn1)N1CCN([C@@H]2CCOc3cc(C(F)(F)F)ccc32)CC1 | PTGS1 | enzyme activity, inhibitor | 20 µM | 1 |
| CN(C(=O)Oc1nsnc1N1CCCCC1)C1CCCCCCC1 | FAAH | enzyme activity, inhibitor | 10 µM, cell membranes | 13 |
| COCCN(CCOC)C(=O)[C@@]12C[C@@H]1[C@@H](n1cnc3c(N)nc(Cl)nc31)[C@H](O)[C@@H]2O | HTR2C | ligand displacement, radioligand | 10 µM | 12 |
| Nc1ncnc2c1ncn2[C@@H]1O[C@H](C[C@@H](N)CC[C@H](N)C(=O)O)[C@@H](O)[C@H]1O | mRNA cap guanine-N(7) methyltransferase (RNMT, Homo sapiens, UniProt O43148) | enzyme activity, inhibitor | 50 µM | 98.2 |
| COc1cc(Nc2ncc(F)c(Nc3ccc4c(n3)NC(=O)C(C)(C)O4)n2)cc(OC)c1OC | Serine/threonine-protein kinase SIK3 (SIK3, Homo sapiens, UniProt Q9Y2K2) | binding, competition with immobilised ligand | 10 µM | 35 |
| CN(C(=O)Oc1nsnc1N1CCCCC1)c1cccc([N+](=O)[O-])c1 | FAAH | enzyme activity, inhibitor | 10 µM, cell membranes | 11 |
| Cc1ncc(C)n2nc(/C=C/c3nc(N4CCCC4)cc(N4CCOCC4)n3)nc12 | CCKBR | cell-free assay | 10 µM | -16 |
| COc1ccc(S(=O)(=O)N2CCCCC2)cc1C | BDKRB1 | ligand displacement, radioligand | 10 µM | < 30 |
| OC(c1ccc(F)cc1)C(F)(F)CCN1CCC(O)(c2ccc(Cl)cc2)CC1 (racemic) | Sigma intracellular receptor 2 (Tmem97, Rattus norvegicus, UniProt Q5U3Y7) | ligand displacement, radioligand | 10 µM | > 50 |
| c1ccc(C(NCCNC(c2ccccc2)c2ccccc2)c2ccccc2)cc1 | CCKBR | cell-free assay | 10 µM | 33 |
| CN(C(=O)Oc1nsnc1N1CCCCC1)c1ccc(C#N)cc1 | FAAH | enzyme activity, inhibitor | 10 µM, cell membranes | 19 |
| C#Cc1n[nH]c2c(-c3cn(C(C)c4ccccn4)c(=O)[nH]c3=O)cc(F)cc12 (stereo not shown) | Tyrosine-protein kinase receptor TYRO3 (TYRO3, Homo sapiens, UniProt Q06418) | enzyme activity, inhibitor | 1 µM | 79 |
| COc1cc2c3c(c1OC)-c1cc4c(cc1CC3N(C)CC2)OCO4 (racemic) | HTR2C | ligand displacement, radioligand | 10 µM | 103 |
| CCN(C(=O)Oc1nsnc1N1CCCCC1)c1ccccc1 | FAAH | enzyme activity, inhibitor | 10 µM, cell membranes | 24 |

| Compound | target | test | conditions | inhibition [%] |
| --- | --- | --- | --- | --- |
| CC(C)N1CCC[C@H]1CNC(=O)c1cn(C2CCCC2)c(=O)c2c1c1ccccc1n2C | BDKRB1 | ligand displacement, radioligand | 10 µM | 12 |
| N=C(N)c1ccc2cc(OC(=O)c3ccc(N=C(N)N)cc3)ccc2c1 | USP10 | enzyme activity, inhibitor | 10 µM | 0 |
| CN(C(=O)Oc1nsnc1N1CCCCC1)c1cccc(-c2ccccc2)c1 | FAAH | enzyme activity, inhibitor | 10 µM, cell membranes | 13 |
| CN(C)C(=O)COC(=O)Cc1ccc(OC(=O)c2ccc(NC(=N)N)cc2)cc1 | USP10 | enzyme activity, inhibitor | 10 µM | 2 |
| C#Cc1n[nH]c2c(-c3cn([C@@H](C)c4ccccc4)c(=O)[nH]c3=O)cc(F)cc12 | Rho-associated protein kinase 1 (ROCK1, Homo sapiens, UniProt Q13464) | enzyme activity, inhibitor | 0.1 µM | 3.5 |
| C[C@H](C(=O)N[C@H]1COc2ccccc2[C@@H]1S(C)(=O)=O)c1ccc(F)cc1 | PTGS1 | enzyme activity, inhibitor | 10 µM | -24 |
| COc1ccccc1N(C)C(=O)Oc1nsnc1N1CCCCC1 | FAAH | enzyme activity, inhibitor | 10 µM, cell membranes | 18 |
| COc1ccc(S(=O)(=O)N(CC(=O)NO)CC(C)C)cc1 | MMP3 | enzyme activity, inhibitor | 10 nM | 20 |
| CN(C(=O)Oc1nsnc1N1CCCCC1)C1CCCCCC1 | FAAH | enzyme activity, inhibitor | 10 µM, cell membranes | 21 |
| COCc1c(-c2cc3cc(C)cc(OC)c3s2)c2c(N)ncnn2c1CN1CCNC(=O)C1 | Tyrosine-protein kinase receptor Tie-1 (TIE1, Homo sapiens, UniProt P35590) | cell-free assay, competition with immobilised ligand | 1 µM | 83 |
| CCOC(=O)c1ccc(OC(=O)CCCCCNC(=N)N)cc1 | USP10 | enzyme activity, inhibitor | 10 µM | 3 |
| CCCCc1ccc(C(=O)O)nc1 | MMP3 | enzyme activity, inhibitor | 1 mM, pH 6 | > 80 |
| CCC(C)c1ccccc1OCC(=O)N1CCC(C(=O)Nc2ccc3c(c2)OCO3)CC1 (stereo not shown) | Trypanothione synthetase (Trypanosoma cruzi, UniProt Q9GT49) | enzyme activity, inhibitor, absorbance | 25 µM | 5.5 |
| Cn1cc(-c2cc(F)cc(N3CCn4c(cc5c4CCCC5)C3=O)c2CO)cc(Nc2ccc(N3CCN(C4COC4)CC3)cn2)c1=O | Aurora kinase A (AURKA, Homo sapiens, UniProt O14965) | enzyme activity, inhibitor | 0.1 µM | 10 |
| Cc1cc(C)c(N(C)C(=O)Oc2nsnc2N2CCCCC2)c(C)c1 | FAAH | enzyme activity, inhibitor | 10 µM, cell membranes | 7 |
